# From ChEMBL document CHEMBL1155932, “False positives in a reporter gene assay: identification and synthesis of substituted N-pyridin-2-ylbenzamides as competitive inhibitors of firefly luciferase” (J Med Chem, 2008)
# T1: Luciferin 4-monooxygenase (Luciola lateralis, UniProt Q01158)
# T1 sequence (Q01158 whole entry): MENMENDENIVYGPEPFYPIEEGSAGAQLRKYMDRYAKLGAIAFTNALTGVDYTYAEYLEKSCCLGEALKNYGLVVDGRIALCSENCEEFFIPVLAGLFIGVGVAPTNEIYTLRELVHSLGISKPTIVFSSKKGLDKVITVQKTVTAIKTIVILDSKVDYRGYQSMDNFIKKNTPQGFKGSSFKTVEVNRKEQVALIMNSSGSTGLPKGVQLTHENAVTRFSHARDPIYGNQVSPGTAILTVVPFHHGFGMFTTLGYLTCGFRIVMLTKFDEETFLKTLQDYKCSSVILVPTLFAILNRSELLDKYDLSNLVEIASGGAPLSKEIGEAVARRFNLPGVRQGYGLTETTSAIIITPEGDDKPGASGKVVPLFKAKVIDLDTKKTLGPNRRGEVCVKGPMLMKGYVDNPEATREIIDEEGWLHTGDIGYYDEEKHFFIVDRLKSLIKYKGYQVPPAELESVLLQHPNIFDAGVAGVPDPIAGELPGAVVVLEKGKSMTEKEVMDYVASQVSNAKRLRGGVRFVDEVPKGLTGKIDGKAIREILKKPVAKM
# T2: Luciferin 4-monooxygenase (Luciola lateralis) (UniProt Q01158)
# T2 sequence (whole entry): T1 sequence (Q01158 whole entry)
# B1: Luciferin 4-monooxygenase (Luciola lateralis), Q01158 (protein)
# chain: T1 sequence (Q01158 whole entry)
# Target: T1, Luciferin 4-monooxygenase
# Test: Inhibition of firefly luciferase activity
# Parameters: species or system Aquatica lateralis
# Settings: not given
# How it was run: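 Firefly luciferase (32 pM) in glycine-Tris buffer with EDTA and MgSO4, pH 7.8; substrates 50 µM D-luciferin and 90 µM ATP in glycine-Tris/MgSO4/EDTA/0.1% BSA/azide buffer, pH 7.8. Inhibitor tested at 11 concentrations; 30 min dark incubation, room temperature; luminescence counted. Nonspecific activity defined with 100 µM reference inhibitor. IC50 ± SEM from three experiments in duplicate.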
row,Molecule,IC50 [nM]
1,O=C(Nc1ccc(-c2ccccc2)cn1)c1cccc(Cl)c1,160
2,O=C(Nc1ccc(-c2ccccc2)cn1)C1CCCCC1,2400
3,COc1ccc(-c2ccc(NC(=O)c3ccccc3)nc2)cc1,310
4,O=C(Nc1ccc(-c2ccccc2)cn1)c1ccccc1,69
5,COc1ccc(C(=O)Nc2ccc(C)cn2)c(OC)c1,610
6,Cc1ccc(NC(=O)c2ccccc2)nc1,6400
7,O=C(Nc1ccc(-c2ccc(Cl)cc2)cn1)c1ccccc1,560
8,O=C(Nc1ccc2ccccc2n1)c1ccccc1,1700
9,Nc1ccc(C(=O)Nc2ccc(-c3ccccc3)cn2)cc1,1200

# Target: T2, Luciferin 4-monooxygenase (Luciola lateralis)
# Test: Inhibition of firefly luciferase activity at 10 uM
# Settings: Aquatica lateralis
# How it was run: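 Single 10 µM inhibitor concentration against 32 pM firefly luciferase with 50 µM D-luciferin and 90 µM ATP, pH 7.8 glycine-Tris buffers containing MgSO4 and EDTA. 30 min incubation in the dark at room temperature, then luminescence read. Percent inhibition from n = 2 experiments in duplicate.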
row,Molecule,inhibition [%]
1,O=C(Nc1ccc(-c2ccc(Cl)c(Cl)c2)cn1)c1ccccc1,4
2,O=C(Nc1ccc(-c2ccccc2)cn1)c1ccc(Cl)cc1,0
3,Cc1ccc(C(=O)Nc2ccc(-c3ccccc3)cn2)cc1,18
4,CC(C)Oc1ccc(C(=O)Nc2ccc(-c3ccccc3)cn2)cc1,12
5,COc1ccc(C(=O)Nc2ccc(-c3ccccc3)cn2)c(OC)c1,26
6,Cc1ccc(-c2ccc(NC(=O)c3ccccc3)nc2)cc1,51
7,O=C(Nc1ccc(-c2cccc(Cl)c2)cn1)c1ccccc1,38
8,CC(C)(C)c1ccc(-c2ccc(NC(=O)c3ccccc3)nc2)cc1,49
9,O=C(Nc1ccc(-c2ccc(C(F)(F)F)cc2)cn1)c1ccccc1,39
10,O=C(Nc1ccc(-c2ccccc2)cn1)c1ccc(Cl)c(Cl)c1,13
11,COc1ccc(C(=O)Nc2ccc(-c3ccccc3)cn2)cc1,28
12,CCCC(=O)Nc1ccc(-c2ccccc2)cn1,22
13,O=C(Nc1ccccn1)c1ccccc1,27
14,O=C(Nc1cccc(-c2ccccc2)n1)c1ccccc1,30
15,c1ccc(CNc2ccc(-c3ccccc3)cn2)cc1,20
16,O=C(Nc1ccc(-c2ccccc2)cn1)Oc1ccccc1,0
17,CC(C)Oc1ccc(-c2ccc(NC(=O)c3ccccc3)nc2)cc1,38
18,CN(C)c1ccc(-c2ccc(NC(=O)c3ccccc3)nc2)cc1,14
19,CN(C)c1ccc(C(=O)Nc2ccc(-c3ccccc3)cn2)cc1,35
20,O=C(Nc1ccccc1)Nc1ccc(-c2ccccc2)cn1,20

# Substrate: O=C(Nc1ccc2ccccc2n1)c1ccccc1
# Settings: Aquatica lateralis; 0.1 uM
Molecule,Km [µM],Vmax [%]
B1,16,96

# Substrate: O=C(Nc1ccc2ccccc2n1)c1ccccc1
# Settings: Aquatica lateralis; 1 uM
Molecule,Km [µM],Vmax [%]
B1,53,95

# Substrate: O=C(Nc1ccc2ccccc2n1)c1ccccc1
# Settings: Aquatica lateralis; 1 uM
# Remark: another data set of the same source
Molecule,Km [µM],Vmax [%]
B1,3.8,56
